ChEMBL document CHEMBL1140875, “DNA photocleavage by porphyrin-polyamine conjugates” (Bioorg Med Chem, 2009)
Active and inactive are the calls of the source. The calls are words filed in the database; no cut-off is given here.

Legend:
[1] = Photostability assessed as residual absorbance at 2.5 mW/cm2 irradiation for 45 mins; assay type: physicochemical; details: read-out: Stability
[2] = Photostability assessed as residual absorbance at 2.5 mW/cm2 irradiation for 60 mins; assay type: physicochemical; details: read-out: Stability
Escherichia coli [3] = assay: Induction of DNA photocleavage activity in Escherichia coli pBR322 plasmid assessed as supercoiled DNA form at 10 uM after 15 mins irradiation at 2.5 mW/cm2 by gel electrophoresis
Summary of the method: (§1)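 Supercoiled pBR322 (0.25 µg in 10 µL) in 3 mM Tris–HCl, 0.3 mM EDTA, pH 8.0 at 25 °C, with 10 µM porphyrin. White light at 2.5 mW/cm2 from an 18 W lamp 4 cm away, for 15–120 min. Controls without porphyrin and/or without light. Products run on 0.7% non-denaturing agarose, SYBRsafe stain, transilluminator at 312 nm. Supercoiled, nicked and linear forms quantified as %.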

[4] = Photostability assessed as residual absorbance at 2.5 mW/cm2 irradiation for 15 mins; assay type: physicochemical; details: read-out: Stability
Escherichia coli [5] = assay: Induction of DNA photocleavage activity in Escherichia coli pBR322 plasmid assessed as supercoiled DNA form at 10 uM after 120 mins irradiation at 2.5 mW/cm2 by gel electrophoresis; summary of the method: as §1
Escherichia coli [6] = assay: Induction of DNA photocleavage activity in Escherichia coli pBR322 plasmid assessed as supercoiled DNA form at 10 uM after 30 mins irradiation at 2.5 mW/cm2 by gel electrophoresis; summary of the method: as §1
Escherichia coli [7] = assay: Induction of DNA photocleavage activity in Escherichia coli pBR322 plasmid assessed as nicked DNA form at 10 uM after 30 mins irradiation at 2.5 mW/cm2 by gel electrophoresis; summary of the method: as §1
Escherichia coli [8] = assay: Induction of DNA photocleavage activity in Escherichia coli pBR322 plasmid assessed as nicked DNA form at 10 uM by gel electrophoresis; summary of the method: as §1
[9] = Lipophilicity, log P of the compound; assay type: physicochemical; details: octanol/water
Summary of the method: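 1-Octanol/water partition at 25 °C with equal 3 mL phases and dye at 300 µM. Mixture vortexed and centrifuged. Aqueous and organic aliquots each diluted into MeOH, and dye concentration in each phase measured by absorption spectroscopy.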

[10] = Induction of singlet oxygen production at 1 uM after irradiation at 10 mW/cm2 in presence of 1,3-diphenylisobenzofuran; assay type: physicochemical
Summary of the method: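 Photosensitizer at 10^-6 M with DPBF at 6 × 10^-5 M in DMF/H2O (9/1). Illuminated at room temperature for 30 min with two 30 W white bulbs, 10 mW/cm2. DPBF absorbance decay read at 415 nm every 3 min.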

Escherichia coli [11] = assay: Induction of DNA photocleavage activity in Escherichia coli pBR322 plasmid assessed as supercoiled DNA form at 10 uM after 90 mins irradiation at 2.5 mW/cm2 by gel electrophoresis; summary of the method: as §1
Escherichia coli [12] = assay: Induction of DNA photocleavage activity in Escherichia coli pBR322 plasmid assessed as supercoiled DNA form at 10 uM by gel electrophoresis
[13] = Photostability assessed as residual absorbance at 2.5 mW/cm2 irradiation for 30 mins; assay type: physicochemical; details: read-out: Stability
Escherichia coli [14] = assay: Induction of DNA photocleavage activity in Escherichia coli pBR322 plasmid assessed as nicked DNA form at 10 uM after 60 mins irradiation at 2.5 mW/cm2 by gel electrophoresis; summary of the method: as §1
Escherichia coli [15] = assay: Induction of DNA photocleavage activity in Escherichia coli pBR322 plasmid assessed as nicked DNA form at 10 uM after 15 mins irradiation at 2.5 mW/cm2 by gel electrophoresis; summary of the method: as §1
Escherichia coli [16] = assay: Induction of DNA photocleavage activity in Escherichia coli pBR322 plasmid assessed as nicked DNA form at 10 uM after 120 mins irradiation at 2.5 mW/cm2 by gel electrophoresis; summary of the method: as §1
Escherichia coli [17] = assay: Induction of DNA photocleavage activity in Escherichia coli pBR322 plasmid assessed as supercoiled DNA form at 10 uM after 60 mins irradiation at 2.5 mW/cm2 by gel electrophoresis; summary of the method: as §1
Escherichia coli [18] = assay: Induction of DNA photocleavage activity in Escherichia coli pBR322 plasmid assessed as nicked DNA form at 10 uM after 90 mins irradiation at 2.5 mW/cm2 by gel electrophoresis; summary of the method: as §1
Escherichia coli [19] = assay: Induction of DNA photocleavage activity in Escherichia coli pBR322 plasmid assessed as nicked DNA form at 10 uM after 60 mins irradiation at 2.5 mW/cm2 by gel electrophoresis in presence of sodium azide
Summary of the method: (§2)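 pBR322 (0.25 µg) in 3 mM Tris–HCl, 0.3 mM EDTA, pH 8.0 with 10 µM porphyrin, irradiated 60 min in the presence of 100 mM sodium azide (singlet oxygen quencher) or 100 mM mannitol (hydroxyl radical scavenger). Controls without porphyrin, ± irradiation, with each additive. Read-out by agarose gel electrophoresis.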

Escherichia coli [20] = assay: Induction of DNA photocleavage activity in Escherichia coli pBR322 plasmid at 10 uM after irradiation for 2 hrs by gel electrophoresis
Escherichia coli [21] = assay: Induction of DNA photocleavage activity in Escherichia coli pBR322 plasmid assessed as linear DNA form at 10 uM after 90 mins irradiation at 2.5 mW/cm2 by gel electrophoresis; summary of the method: as §1
Escherichia coli [22] = assay: Induction of DNA photocleavage activity in Escherichia coli pBR322 plasmid assessed as linear DNA form at 10 uM after 120 mins irradiation at 2.5 mW/cm2 by gel electrophoresis; summary of the method: as §1
DNA = assay: Binding affinity to calf thymus DNA at 4 uM in phosphate buffer of pH 7.4 by UV-vis spectroscopy; assay type: nucleic-acid assay; details: Bos taurus
Summary of the method: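 Porphyrin held at 4 × 10^-6 M in PBS pH 7.4 and read by UV–vis at the Soret maximum. Calf thymus DNA titrated in at base-pair concentrations from 1.2 × 10^-6 to 1.2 × 10^-5 M, base pair/porphyrin ratio 0.2 to 3. Change in the Soret band followed.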

Escherichia coli [23] = assay: Induction of DNA photocleavage activity in Escherichia coli pBR322 plasmid assessed as supercoiled DNA form at 10 uM after 60 mins irradiation at 2.5 mW/cm2 by gel electrophoresis in presence of mannitol; summary of the method: as §2
Escherichia coli [24] = assay: Induction of DNA photocleavage activity in Escherichia coli pBR322 plasmid assessed as nicked DNA form at 10 uM after 60 mins irradiation at 2.5 mW/cm2 by gel electrophoresis in presence of mannitol; summary of the method: as §2
Escherichia coli [25] = assay: Induction of DNA photocleavage activity in Escherichia coli pBR322 plasmid assessed as supercoiled DNA form at 10 uM after 60 mins irradiation at 2.5 mW/cm2 by gel electrophoresis in presence of sodium azide; summary of the method: as §2
Escherichia coli [26] = assay: Induction of DNA photocleavage activity in Escherichia coli pBR322 plasmid assessed as linear DNA form at 10 uM after 60 mins irradiation at 2.5 mW/cm2 by gel electrophoresis; summary of the method: as §1

remaining at 0.75 h [1] [%]	remaining at 1 h [2] [%]	Activity (Escherichia coli [3]) [%]	remaining at 0.25 h [4] [%]	Activity (Escherichia coli [5]) [%]	Activity (Escherichia coli [6]) [%]	Activity (Escherichia coli [7]) [%]	Activity (Escherichia coli [8]) [%]	logP [9]	Activity [10]	Activity (Escherichia coli [11]) [%]	Activity (Escherichia coli [12]) [%]	remaining at 0.5 h [13] [%]	Activity (Escherichia coli [14]) [%]	Activity (Escherichia coli [15]) [%]	Activity (Escherichia coli [16]) [%]	Activity (Escherichia coli [17]) [%]	Activity (Escherichia coli [18]) [%]	Activity (Escherichia coli [21]) [%]	Activity (Escherichia coli [22]) [%]	Structure (SMILES)	further results
99	98	70	100	71	72	28	30	0.07	Active	72	70	99	30	30	29	70	28	–	–	Cc1cc(C)c(-c2c3nc(c(-c4ccc(C(=O)NCCCCC(=O)N(CCCN)CCCCNCCCN)cc4)c4ccc([nH]4)c(-c4c(C)cc(C)cc4C)c4nc(c(-c5ccc(C(=O)NCCCCC(=O)N(CCCN)CCCCNCCCN)cc5)c5ccc2[nH]5)C=C4)C=C3)c(C)c1	–
100	97	45	100	1	26	74	34	-0.51	Active	1	81	100	93	55	97	7	97	2	2	C=CC1=C(C)c2cc3[nH]c(cc4nc(cc5[nH]c(cc1n2)c(C)c5CCC(=O)NCCCCC(=O)N(CCCN)CCCCNCCCN)C(CCC(=O)NCCCCC(=O)N(CCCN)CCCCNCCCN)=C4C)c(C)c3C=C	Activity (Escherichia coli [19]): 49%; Activity (Escherichia coli [20]): Active; Activity (DNA): Active; Activity (Escherichia coli [23]): 32%; Activity (Escherichia coli [24]): 68%; Activity (Escherichia coli [25]): 51%
98	97	46	100	5	36	64	36	-0.12	Active	12	78	99	78	54	90	22	84	4	4	C=CC1=C(C)c2cc3[nH]c(cc4nc(cc5[nH]c(cc1n2)c(C)c5CCC(=O)NCCCCC(=O)N(CCCN)CCCCN)C(CCC(=O)NCCCCC(=O)N(CCCN)CCCCN)=C4C)c(C)c3C=C	Activity (Escherichia coli [19]): 42%; Activity (Escherichia coli [20]): Active; Activity (DNA): Active; Activity (Escherichia coli [23]): 42%; Activity (Escherichia coli [24]): 58%; Activity (Escherichia coli [25]): 58%
100	99	73	100	78	75	25	27	0.11	Active	71	73	100	28	27	22	72	29	–	–	Cc1cc(C)c(-c2c3nc(c(-c4ccc(C(=O)NCCCCC(=O)N(CCCN)CCCCN)cc4)c4ccc([nH]4)c(-c4c(C)cc(C)cc4C)c4nc(c(-c5ccc(C(=O)NCCCCC(=O)N(CCCN)CCCCN)cc5)c5ccc2[nH]5)C=C4)C=C3)c(C)c1	–
99	97	66	100	11	57	43	15	-2.83	Active	38	85	100	51	34	75	40	53	9	15	NCCCNCCCCN(CCCN)C(=O)CCCCNC(=O)c1ccc(-c2c3nc(c(-c4ccc(C(=O)NCCCCC(=O)N(CCCN)CCCCNCCCN)cc4)c4ccc([nH]4)c(-c4ccc(C(=O)NCCCCC(=O)N(CCCN)CCCCNCCCN)cc4)c4nc(c(-c5ccc(C(=O)NCCCCC(=O)N(CCCN)CCCCNCCCN)cc5)c5ccc2[nH]5)C=C4)C=C3)cc1	Activity (Escherichia coli [26]): 8%; Activity (DNA): Active
98	97	72	100	39	64	36	16	-2.02	Active	43	84	99	39	28	51	59	50	7	10	NCCCCN(CCCN)C(=O)CCCCNC(=O)c1ccc(-c2c3nc(c(-c4ccc(C(=O)NCCCCC(=O)N(CCCN)CCCCN)cc4)c4ccc([nH]4)c(-c4ccc(C(=O)NCCCCC(=O)N(CCCN)CCCCN)cc4)c4nc(c(-c5ccc(C(=O)NCCCCC(=O)N(CCCN)CCCCN)cc5)c5ccc2[nH]5)C=C4)C=C3)cc1	Activity (Escherichia coli [26]): 2%; Activity (DNA): Active
